Measured values collected from several papers.
Each line is one published result; the experiments were not run side by side.
gag-pol protease: Gag-Pol polyprotein, protease (gag-pol, Human immunodeficiency virus type 1 group M subtype B, UniProt P04585)
CES1: Liver carboxylesterase 1 (CES1, Homo sapiens, UniProt P23141)
KCNH2: Voltage-gated inwardly rectifying potassium channel KCNH2 (KCNH2, Homo sapiens, UniProt Q12809)
F2: Prothrombin (F2, Homo sapiens, UniProt P00734)

CC(C)=CCC[C@](C)(O)[C@H]1CC[C@]2(C)[C@@H]1[C@H](O)C[C@@H]1[C@@]3(C)CC[C@H](O)C(C)(C)[C@@H]3[C@@H](O[C@@H]3O[C@H](CO)[C@@H](O)[C@H](O)[C@H]3O)C[C@]12C — Kd (Aldo-keto reductase family 1 member B10 (AKR1B10, Homo sapiens, UniProt O60218); binding; BLI): 3190 nM
COc1ccc(S(=O)(=O)N(CC(C)C)C[C@@H](O)[C@H](Cc2ccccc2)NC(=O)O[C@@H]2CCC[C@@]23CCO[C@@H](c2cc(OC)cc(OC)c2)C3)cc1 — Ki (gag-pol protease; enzyme activity; inhibitor): 35.5 nM
CCOC(=O)c1ccc(OC(=O)CCCCCN=C(N)N)cc1 — IC50 (Kallikrein-14 (Homo sapiens, UniProt Q9P0G3); enzyme activity; inhibitor): 641 nM
COc1ccc(S(=O)(=O)N(CC(C)C)C[C@@H](O)[C@H](Cc2ccccc2)NC(=O)O[C@@H]2CCC[C@@]23CCO[C@@H](c2ccccc2)C3)cc1 — Ki (gag-pol protease; enzyme activity; inhibitor): 51 nM
COc1c2c(cc3c1-c1c(cc4c(c1OC)OCO4)C[C@H](C)[C@H](C)C3)OCO2 — IC50 (CES1; enzyme activity; inhibitor): 1400 nM
CC(=O)c1c(C)c2cnc(Nc3ccc(C4CCN(CCS(C)(=O)=O)CC4)cn3)nc2n(C2CCCC2)c1=O — IC50 (KCNH2; ion current; inhibitor): > 30000 nM
C=CCc1ccc(O)c(-c2cc(CC=C)ccc2O)c1 — IC50 (CES1; enzyme activity; inhibitor): 390 nM
COc1ccc(S(=O)(=O)N(CC(C)C)C[C@@H](O)[C@H](Cc2ccccc2)NC(=O)O[C@H]2CCC[C@@]23CCO[C@@H](c2cccc(OC)c2)C3)cc1 — Ki (gag-pol protease; enzyme activity; inhibitor): 1080 nM
CS(=O)(=O)N[C@@H](CCC(N)=O)C(=O)N[C@@H](Cc1ccccc1)C(=O)N[C@@H](CCCNC(=N)N)C(=O)c1nccs1 — Ki (F2; cell-free assay): > 10000 nM
COc1ccc(S(=O)(=O)N(CC(C)C)C[C@@H](O)[C@H](Cc2ccccc2)NC(=O)O[C@H]2CCC[C@]23CCO[C@H](c2ccccc2OC)C3)cc1 — Ki (gag-pol protease; enzyme activity; inhibitor): 0.22 nM
O=c1c2cc(Cl)ccc2[nH]c(=S)n1Cc1ccc(-c2nnn[nH]2)nc1 — IC50 (KCNH2; ion current; inhibitor; patch clamp; pH 7.4): > 10000 nM
NCCCCNCCCN — Kd (tlpQ (Pseudomonas aeruginosa, UniProt Q9I0I4); binding; ITC): 120 nM
CCOC(=O)N[C@@H](CCCNC(=N)N)C(=O)N[C@@H](CCC(N)=O)C(=O)N[C@@H](Cc1ccccc1)C(=O)N[C@@H](CCCNC(=N)N)C(=O)c1nc2ccccc2s1 — Ki (F2; cell-free assay): > 10000 nM
CN1CCC(CNc2ccc3ncc(-c4cccc(OC(F)(F)F)c4)n3n2)CC1 — IC50 (3',5'-cyclic-AMP phosphodiesterase 4D (PDE4D, Homo sapiens, UniProt Q08499); enzyme activity; inhibitor): 5040 nM
